ChEMBL document CHEMBL1153844, “Synthesis, crystal structure and anti-inflammatory properties of curcumin analogues” (2009)
Calls of active or inactive are those of the source. The calls are words filed in the database; no cut-off is given here.

Key:
J774.A1 [1] = assay: Antiinflammatory activity in mouse J774A1 cells assessed as inhibition of LPS-induced TNFalpha production at 10 uM preincubated for 3 hrs before LPS challenge measured after 21 hrs by ELISA relative to control; assay type: functional
Outline: (§1)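 J774A.1 mouse macrophage-like cells were plated overnight in DMEM with 10% FBS and penicillin/streptomycin at 1.2 × 10⁶/plate, 37 °C, 5% CO₂. They were pretreated 3 h with compound or vehicle, then given LPS for 21 h. TNF-α or IL-6 in the medium was measured by ELISA and normalized to total protein of the lysed cell pellet. Values are percent of LPS control, from three independent experiments (mean ± S.E.).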

J774.A1 [2] = assay: Antiinflammatory activity in mouse J774A1 cells assessed as inhibition of LPS-induced IL6 production at 10 uM preincubated for 3 hrs before LPS challenge measured after 21 hrs by ELISA relative to control; assay type: functional; outline: as §1
J774.A1 [3] = assay: Enhancement of LPS-induced TNFalpha production in mouse J774A1 cells at 10 uM preincubated for 3 hrs before LPS challenge measured after 21 hrs by ELISA; assay type: functional, cell-based; outline: as §1
J774.A1 [4] = assay: Enhancement of LPS-induced IL6 production in mouse J774A1 cells at 10 uM preincubated for 3 hrs before LPS challenge measured after 21 hrs by ELISA; assay type: functional, cell-based; outline: as §1
J774.A1 [5] = assay: Antiinflammatory activity in mouse J774A1 cells assessed as inhibition of LPS-induced IL6 production at 10 uM preincubated for 3 hrs before LPS challenge measured after 21 hrs by ELISA; assay type: functional, cell-based; outline: as §1
J774.A1 [6] = assay: Antiinflammatory activity in mouse J774A1 cells assessed as inhibition of LPS-induced TNFalpha production at 10 uM preincubated for 3 hrs before LPS challenge measured after 21 hrs by ELISA; assay type: functional, cell-based; outline: as §1

Compound	Activity (J774.A1 [5])	Activity (J774.A1 [6])	further results
O=C1/C(=C/c2ccc(F)cc2)CCC/C1=C\c1ccc(F)cc1			inhibition at 10 µM (J774.A1 [1]): 65.3%; inhibition at 10 µM (J774.A1 [2]): 54.8%
O=C(/C=C/c1ccc(O)cc1)/C=C/c1ccc(O)cc1			Activity (J774.A1 [3]): Active; Activity (J774.A1 [4]): Active
COc1cc(/C=C2\CC/C(=C\c3ccc(O)c(OC)c3)C2=O)ccc1O	Active	Active	
COc1cc(/C=C/C(=O)/C=C/c2ccc(O)c(OC)c2)ccc1O	Active	Active	
COc1cc(/C=C2\CCC/C(=C\c3ccc(O)c(OC)c3)C2=O)ccc1O	Active	Active	
O=C1/C(=C/c2ccc(O)cc2)CCC/C1=C\c1ccc(O)cc1	Active	Active	
